In ChEMBL document CHEMBL2331537, “Effective inhibition of acid and neutral ceramidases by novel B-13 and LCL-464 analogues” (Bioorg Med Chem, 2013):
Activity calls are given as the source filed them. No cut-off for these calls is given here.

How the values were obtained:
[1] = test system: MDA-MB-231; assay: Elevation of total ceramide level in human MDA-MB-231 cells at 50 uM after 24 hrs by LC-MS/MS analysis relative to control; format: functional
In short: (§1)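 MDA-MB-231 cells were exposed to inhibitor for 24 h at 37 °C at the concentration given in each line. Lipids were extracted by modified Bligh & Dyer with 20 pmol C17-ceramide as internal standard. Analysis was positive-mode LC–MS/MS on a C18 column, isocratic acetonitrile/2-propanol 3:2 with 1% formic acid. Values are mean SD of three independent experiments versus control.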

[2] = target: T1, Acid ceramidase (Homo sapiens) (UniProt Q13510); assay: Inhibition of human recombinant acid ceramidase using Acyl-NBD-C12-cer as substrate at 80 uM after 8 hrs by fluorescence assay
T1 sequence (whole entry): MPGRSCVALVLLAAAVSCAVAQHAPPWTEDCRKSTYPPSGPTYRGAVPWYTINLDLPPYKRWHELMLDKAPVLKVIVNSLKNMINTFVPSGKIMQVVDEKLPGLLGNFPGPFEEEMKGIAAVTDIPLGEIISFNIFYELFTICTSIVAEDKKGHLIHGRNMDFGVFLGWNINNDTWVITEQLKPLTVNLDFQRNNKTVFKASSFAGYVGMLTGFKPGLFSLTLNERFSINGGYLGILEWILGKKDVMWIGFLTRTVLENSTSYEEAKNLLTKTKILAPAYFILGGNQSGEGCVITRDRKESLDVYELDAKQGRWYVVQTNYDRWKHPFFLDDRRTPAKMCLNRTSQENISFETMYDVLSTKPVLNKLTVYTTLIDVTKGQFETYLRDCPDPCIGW
In short: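 Recombinant human enzyme (60 total protein) was in 200 mM sodium acetate pH 4.5, 200 mM NaCl, 0.1% Triton X-100, DMSO <5% v/v. Final substrate was 15 and inhibitor 80, incubated 8 h at 37 °C. Reactions were quenched with chloroform/methanol 2:1 and NBD-fatty acid separated by TLC. Imaging used ex 430/em 550 nm; % hydrolysis versus no-inhibitor control, mean SD, three experiments.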

[3] = target: Neutral ceramidase (Homo sapiens) (UniProt Q9NR71); assay: Inhibition of human recombinant neutral ceramidase using Acyl-NBD-C12-cer as substrate at 80 uM after 2 hrs by fluorescence assay
In short: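 Recombinant human enzyme at 25 ng/mL final was in 200 mM sodium acetate pH 7.0, 200 mM NaCl, 0.1% Triton X-100. Final substrate was 15 and inhibitor 80, incubated 2 h at 37 °C. Reactions were chloroform/methanol quenched and cleaved/uncleaved NBD substrate resolved by TLC with fluorescence imaging. Values are % of no-inhibitor control, mean SD, three experiments.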

[4] = test system: MDA-MB-231; assay: Induction of apoptosis in human MDA-MB-231 cells assessed as increase in cytoplasmic histone-associated DNA fragment level at 25 to 50 uM after 24 hrs by ELISA relative to control; format: functional
In short: (§2)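 Cells were seeded for 24 h, then treated 24 h in DMEM with compound or DMSO vehicle. Cytoplasmic histone-associated DNA fragments were measured photometrically by Cell Death Detection ELISA Plus, following the kit protocol. Values are % of control (mean S.D., n = 3); dose–response is read as optical density.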

[5] = test system: MDA-MB-231; assay: Induction of apoptosis in human MDA-MB-231 cells assessed as increase in cytoplasmic histone-associated DNA fragment level after 24 hrs by ELISA; format: functional, cell-based; conditions: MDA-MB-231, 24 h; in short: as §2
[6] = test system: MDA-MB-231; assay: Elevation of total ceramide level in human MDA-MB-231 cells at 25 uM after 24 hrs by LC-MS/MS analysis relative to control; format: functional; in short: as §1
[7] = test system: HL-60; assay: Cytotoxicity against human HL60 cells assessed as growth inhibition by trypan blue dye exclusion assay
[8] = test system: MDA-MB-231; assay: Elevation of C16-ceramide level in human MDA-MB-231 cells at 50 uM by LC-MS/MS analysis; format: functional, cell-based; in short: as §1
[9] = test system: MDA-MB-231; assay: Elevation of C24-ceramide level in human MDA-MB-231 cells at 50 uM by LC-MS/MS analysis; format: functional, cell-based; in short: as §1
[10] = test system: MDA-MB-231; assay: Elevation of C18-ceramide level in human MDA-MB-231 cells at 25 uM by LC-MS/MS analysis; format: functional, cell-based; in short: as §1
[11] = test system: MDA-MB-231; assay: Elevation of C18-ceramide level in human MDA-MB-231 cells at 50 uM by LC-MS/MS analysis; format: functional, cell-based; in short: as §1
[12] = test system: MDA-MB-231; assay: Elevation of C24-ceramide level in human MDA-MB-231 cells at 25 uM by LC-MS/MS analysis; format: functional, cell-based; in short: as §1
[13] = test system: MDA-MB-231; assay: Elevation of C16-ceramide level in human MDA-MB-231 cells at 25 uM by LC-MS/MS analysis; format: functional, cell-based; in short: as §1
[14] = target: Alkaline ceramidase 2 (Homo sapiens, UniProt Q5QJU3); assay: Inhibition of alkaline ceramidase 2 in human HL-60 cells using 3H]C16-ceramide as substrate after 1 hr by liquid scintillation counting analysis; format: cell-based

Chain of Neutral ceramidase (Homo sapiens) (Q9NR71 whole entry): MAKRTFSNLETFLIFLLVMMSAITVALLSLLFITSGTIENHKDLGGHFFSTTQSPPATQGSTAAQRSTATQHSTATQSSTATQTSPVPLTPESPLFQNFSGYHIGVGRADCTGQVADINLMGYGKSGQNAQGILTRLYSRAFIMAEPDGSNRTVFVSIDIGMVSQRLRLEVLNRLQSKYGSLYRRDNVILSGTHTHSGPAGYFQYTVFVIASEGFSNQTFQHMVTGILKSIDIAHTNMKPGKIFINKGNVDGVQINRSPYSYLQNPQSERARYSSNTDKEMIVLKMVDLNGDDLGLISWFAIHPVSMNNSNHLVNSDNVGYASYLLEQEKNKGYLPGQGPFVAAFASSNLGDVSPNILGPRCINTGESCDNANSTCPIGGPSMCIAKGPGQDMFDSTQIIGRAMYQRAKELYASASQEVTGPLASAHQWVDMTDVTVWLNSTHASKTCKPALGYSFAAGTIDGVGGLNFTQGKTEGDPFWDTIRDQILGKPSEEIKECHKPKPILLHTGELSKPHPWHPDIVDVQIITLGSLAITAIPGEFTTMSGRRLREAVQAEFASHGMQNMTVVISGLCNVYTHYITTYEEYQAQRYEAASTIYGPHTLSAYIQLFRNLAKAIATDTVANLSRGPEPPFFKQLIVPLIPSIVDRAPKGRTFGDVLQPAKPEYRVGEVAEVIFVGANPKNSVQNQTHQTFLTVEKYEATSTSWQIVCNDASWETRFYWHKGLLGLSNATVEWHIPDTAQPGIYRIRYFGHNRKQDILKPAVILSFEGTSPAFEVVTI

Structure (SMILES)	Activity [1]	inhibition [2]	inhibition [3]	also measured
CN(C)CCCCCCCCCCCC(=O)N[C@H](CO)[C@H](O)c1ccc([N+](=O)[O-])cc1	>=150%	Active	30%	–
CCCCCCCCCCCCCC(=O)NCC(O)c1ccccc1 (racemic)	>=150%	–	–	–
C[C@@H](NC(=O)CCCCCCCCCCCN(C)C)[C@@H](O)c1ccccc1	>=150%	–	–	–
CCCCCCCCCCCCCC(=O)N[C@H](CO)C(=O)c1ccc([N+](=O)[O-])cc1	–	Active	Active	–
CN(C)CCCCCCCCCCCC(=O)NCC(O)c1ccncc1 (racemic)	>=150%	inactive	inactive	–
CCCCCCCCCCCCCC(=O)N[C@H](CO)[C@H](O)c1ccc(N)cc1	300%	Active	Active	fold change (FC) [4]: 3; EC50 [5]: 59 µM; Activity [6]: 300%
CCCCCCCCCCCCCC(=O)N[C@H](CO)[C@H](O)c1ccc([N+](=O)[O-])cc1	350%	Active	–	IC50 [7]: 1.5 µM; Activity [8]: Active; Activity [9]: Active; Activity [10]: inactive; Activity [11]: Active; Activity [12]: inactive; Activity [6]: 150%; Activity [13]: inactive
CN(C)CCCCCCCCCCCC(=O)NCC(O)c1ccccc1 (racemic)	>=150%	–	–	–
CCCCCCCCCCCCCC(=O)N[C@H](C(=O)O)[C@H](O)c1ccc([N+](=O)[O-])cc1	150%	Active	inactive	Activity [6]: 150%
CCCCCCCCCCCCCC(=O)N[C@H](C)[C@@H](O)c1ccccc1	–	60%	8%	IC50 [14]: 1 µM
CN(C)CCCCCCCCCCCC(=O)NCC(O)c1cccnc1 (racemic)	< 150%	inactive	inactive	–
